Results as given in ChEMBL document CHEMBL1781959, “Synthesis and in vitro antitumor activity of substituted quinazoline and quinoxaline derivatives: search for anticancer agent” (Eur J Med Chem, 2011).

Legend:
Type in all cases: functional
T47D = test: Anticancer activity against human T47D cells assessed as cell growth promotion at 10^-5 M after 48 hrs by SRB assay relative to control
[1] = Anticancer activity against human […] cells assessed as cell growth promotion at 10^-5 M after 48 hrs by SRB assay relative to control
CAKI-1 = test: Anticancer activity against human Caki1 cells assessed as cell growth promotion at 10^-5 M after 48 hrs by SRB assay relative to control
IGROV-1 = test: Anticancer activity against human IGROV1 cells assessed as cell growth promotion at 10^-5 M after 48 hrs by SRB assay relative to control
SF-268 = test: Anticancer activity against human SF268 cells assessed as cell growth promotion at 10^-5 M after 48 hrs by SRB assay relative to control
786-0 = test: Anticancer activity against human 786-0 cells assessed as cell growth promotion at 10^-5 M after 48 hrs by SRB assay relative to control
UACC-62 = test: Anticancer activity against human UACC62 cells assessed as cell growth promotion at 10^-5 M after 48 hrs by SRB assay relative to control
U-251 = test: Anticancer activity against human U251 cells assessed as cell growth promotion at 10^-5 M after 48 hrs by SRB assay relative to control
RXF 393 = test: Anticancer activity against human RXF393 cells assessed as cell growth promotion at 10^-5 M after 48 hrs by SRB assay relative to control
NCI/ADR-RES = test: Anticancer activity against human NCI/ADR-RES cells assessed as cell growth promotion at 10^-5 M after 48 hrs by SRB assay relative to control
SK-MEL-28 = test: Anticancer activity against human SK-MEL-28 cells assessed as cell growth promotion at 10^-5 M after 48 hrs by SRB assay relative to control
EKVX = test: Anticancer activity against human EKVX cells assessed as cell growth promotion at 10^-5 M after 48 hrs by SRB assay relative to control
TK-10 = test: Anticancer activity against human TK10 cells assessed as cell growth promotion at 10^-5 M after 48 hrs by SRB assay relative to control
HCT-15 = test: Anticancer activity against human HCT15 cells assessed as cell growth promotion at 10^-5 M after 48 hrs by SRB assay relative to control
KM12 = test: Anticancer activity against human KM12 cells assessed as cell growth promotion at 10^-5 M after 48 hrs by SRB assay relative to control
OVCAR-3 = test: Anticancer activity against human OVCAR3 cells assessed as cell growth promotion at 10^-5 M after 48 hrs by SRB assay relative to control
HT-29 = test: Anticancer activity against human HT-29 cells assessed as cell growth promotion at 10^-5 M after 48 hrs by SRB assay relative to control
COLO 205 = test: Anticancer activity against human COLO205 cells assessed as cell growth promotion at 10^-5 M after 48 hrs by SRB assay relative to control
MOLT-4 = test: Anticancer activity against human MOLT4 cells assessed as cell growth promotion at 10^-5 M after 48 hrs by SRB assay relative to control
SK-MEL-5 = test: Anticancer activity against human SK-MEL-5 cells assessed as cell growth promotion at 10^-5 M after 48 hrs by SRB assay relative to control
NCI-H23 = test: Anticancer activity against human NCI-H23 cells assessed as cell growth promotion at 10^-5 M after 48 hrs by SRB assay relative to control
ACHN = test: Anticancer activity against human ACHN cells assessed as cell growth promotion at 10^-5 M after 48 hrs by SRB assay relative to control
PC-3 = test: Anticancer activity against human PC3 cells assessed as cell growth promotion at 10^-5 M after 48 hrs by SRB assay relative to control
DU-145 = test: Anticancer activity against human DU145 cells assessed as cell growth promotion at 10^-5 M after 48 hrs by SRB assay relative to control
OVCAR-5 = test: Anticancer activity against human OVCAR5 cells assessed as cell growth promotion at 10^-5 M after 48 hrs by SRB assay relative to control
UACC-257 = test: Anticancer activity against human UACC257 cells assessed as cell growth promotion at 10^-5 M after 48 hrs by SRB assay relative to control
[2] = Anticancer activity against human Hs 578T cells assessed as cell growth promotion at 10^-5 M after 48 hrs by SRB assay relative to control
SF-295 = test: Anticancer activity against human SF295 cells assessed as cell growth promotion at 10^-5 M after 48 hrs by SRB assay relative to control
SR = test: Anticancer activity against human SR cells assessed as cell growth promotion at 10^-5 M after 48 hrs by SRB assay relative to control
A498 = test: Anticancer activity against human A498 cells assessed as cell growth promotion at 10^-5 M after 48 hrs by SRB assay relative to control
MDA-MB-435 = test: Anticancer activity against human MDA-MB-435 cells assessed as cell growth promotion at 10^-5 M after 48 hrs by SRB assay relative to control
SK-OV-3 = test: Anticancer activity against human SKOV3 cells assessed as cell growth promotion at 10^-5 M after 48 hrs by SRB assay relative to control
LOX IMVI = test: Anticancer activity against human LOXIMVI cells assessed as cell growth promotion at 10^-5 M after 48 hrs by SRB assay relative to control
HL-60(TB) = test: Anticancer activity against human HL-60(TB) cells assessed as cell growth promotion at 10^-5 M after 48 hrs by SRB assay relative to control
In short: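 NCI-60 single-dose screen: compound at 10^-5 M, 48 h at 37 °C, 5% CO2; cells grown in RPMI 1640 with 5% FBS and 2 mM L-glutamine, pre-incubated 24 h before dosing. Adherent cells fixed with cold TCA; endpoint is sulforhodamine B protein staining. Percent growth of treated cells is reported relative to untreated control.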

SF-539 = test: Anticancer activity against human SF539 cells assessed as cell growth promotion at 10^-5 M after 48 hrs by SRB assay relative to control
SW-620 = test: Anticancer activity against human SW620 cells assessed as cell growth promotion at 10^-5 M after 48 hrs by SRB assay relative to control
MCF7 = test: Anticancer activity against human MCF7 cells assessed as cell growth promotion at 10^-5 M after 48 hrs by SRB assay relative to control
SN12C = test: Anticancer activity against human SN12C cells assessed as cell growth promotion at 10^-5 M after 48 hrs by SRB assay relative to control
HCC 2998 = test: Anticancer activity against human HCC2998 cells assessed as cell growth promotion at 10^-5 M after 48 hrs by SRB assay relative to control

SMILES | Activity (T47D) | Activity [1] | Activity (CAKI-1) | Activity (IGROV-1) | Activity (SF-268) | Activity (786-0) | Activity (UACC-62) | Activity (U-251) | Activity (RXF 393) | Activity (NCI/ADR-RES) | Activity (SK-MEL-28) | Activity (EKVX) | Activity (TK-10) | Activity (HCT-15) | Activity (KM12) | Activity (OVCAR-3) | Activity (MOLT-4) | Activity (SK-MEL-5) | Activity (NCI-H23) | Activity (ACHN) | other results
COc1ccc(OC)c(/C=C/c2nc3ccccc3nc2SCc2nc3ccccc3[nH]2)c1 | 63.43% | 77.53% | 83.86% | 79.39% | 99.47% | 90.52% | 80.62% | 104% | 87% | 95.82% | 118% | 81.9% | 56.15% | 103% | 97.42% | 107% | 69.92% | 75.46% | 92.16% | 94.36% | Activity (HT-29): 80.4%; Activity (COLO 205): 104%; Activity (PC-3): 113%; Activity (DU-145): 98.54%; Activity (OVCAR-5): 101%; Activity (UACC-257): 111%; Activity [2]: 87.08%; Activity (SF-295): 110%; Activity (SR): 81.4%; Activity (A498): 95.89%; Activity (MDA-MB-435): 105%; Activity (SK-OV-3): 85.7%; Activity (LOX IMVI): 93.9%; Activity (HL-60(TB)): 91.21%; Activity (SF-539): 94.92%; Activity (SW-620): 96.03%; Activity (MCF7): 82.73%; Activity (SN12C): 88.34%
N#Cc1ccc(/C=C/c2ccc(NC(=O)c3ccccc3NC(=O)c3ccco3)cc2)cc1 | 103% | 108% | 83.31% | 110% | 104% | 115% | 99% | 100% | 114% | 109% | 113% | 88.81% | 126% | 104% | 107% | 107% | 99.1% | 103% | 94.62% | 104% | Activity (HCC 2998): 105%; Activity (COLO 205): 124%; Activity (PC-3): 109%; Activity (DU-145): 104%; Activity (OVCAR-5): 105%; Activity (UACC-257): 103%; Activity [2]: 100%; Activity (SF-295): 114%; Activity (SR): 109%; Activity (A498): 94.62%; Activity (MDA-MB-435): 108%; Activity (SK-OV-3): 111%; Activity (LOX IMVI): 109%; Activity (HL-60(TB)): 84.98%; Activity (SF-539): 102%; Activity (SW-620): 106%; Activity (MCF7): 98.4%; Activity (SN12C): 104%
NS(=O)(=O)c1ccc(NC(=O)c2ccccc2NC(=O)c2ccco2)cc1 | 103% | 117.5% | 100% | 117% | 98.43% | 108% | 107% | 99.55% | 113% | 111% | 107.1% | 97.23% | 102% | 105.5% | 108.4% | 108% | 87.33% | 108.4% | 110.8% | 101% | Activity (HCC 2998): 103.3%; Activity (HT-29): 99.28%; Activity (PC-3): 118%; Activity (DU-145): 113%; Activity (OVCAR-5): 99.82%; Activity (UACC-257): 100.1%; Activity [2]: 118%; Activity (SF-295): 103.8%; Activity (SR): 101.4%; Activity (A498): -23%; Activity (MDA-MB-435): 107.2%; Activity (SK-OV-3): 110%; Activity (LOX IMVI): 101.6%; Activity (HL-60(TB)): 93.06%; Activity (SF-539): 86.82%; Activity (SW-620): 101.9%; Activity (MCF7): 95.61%; Activity (SN12C): 105%
